Results from ChEMBL document CHEMBL1944633, “A new generation of radiofluorinated pyrimidine-2,4,6-triones as MMP-targeted radiotracers for positron emission tomography” (J Med Chem, 2012).

Columns and labels:
Collagenase 3 = Collagenase 3 (Homo sapiens, UniProt P45452); assay: Inhibition of MMP13 using (7-methoxycoumarin-4-yl)acetyl-Pro-Leu-Gly-Leu-(3-(2,4-dinitrophenyl)-L-2,3-diaminopropionyl)Ala-Arg-NH2 as substrate preincubated for 30 mins measured after 10 mins by fluorescence analysis
Outline: (§1)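 Activated enzyme at 2 nM preincubated with inhibitor (10 pM to 1 mM) for 30 min at 37 °C in 50 mM Tris-HCl pH 7.5, 0.2 M NaCl, 5 mM CaCl2, 20 μM ZnSO4, 0.05% Brij 35. Fluorogenic peptide substrate added (10 μL of 50 μM stock to 90 μL mix). Fluorescence read at ex 330/em 390 nm. Rates taken from initial 10 min; IC50 by nonlinear regression of rate versus concentration.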

[1] = biological target: Matrix metalloproteinase-9 (Homo sapiens, UniProt P14780); assay: Inhibition of MMP9 using (7-methoxycoumarin-4-yl)acetyl-Pro-Leu-Gly-Leu-(3-(2,4-dinitrophenyl)-L-2,3-diaminopropionyl)Ala-Arg-NH2 as substrate preincubated for 30 mins measured after 10 mins by fluorescence analysis
Chain of Matrix metalloproteinase-9 (P14780 whole entry): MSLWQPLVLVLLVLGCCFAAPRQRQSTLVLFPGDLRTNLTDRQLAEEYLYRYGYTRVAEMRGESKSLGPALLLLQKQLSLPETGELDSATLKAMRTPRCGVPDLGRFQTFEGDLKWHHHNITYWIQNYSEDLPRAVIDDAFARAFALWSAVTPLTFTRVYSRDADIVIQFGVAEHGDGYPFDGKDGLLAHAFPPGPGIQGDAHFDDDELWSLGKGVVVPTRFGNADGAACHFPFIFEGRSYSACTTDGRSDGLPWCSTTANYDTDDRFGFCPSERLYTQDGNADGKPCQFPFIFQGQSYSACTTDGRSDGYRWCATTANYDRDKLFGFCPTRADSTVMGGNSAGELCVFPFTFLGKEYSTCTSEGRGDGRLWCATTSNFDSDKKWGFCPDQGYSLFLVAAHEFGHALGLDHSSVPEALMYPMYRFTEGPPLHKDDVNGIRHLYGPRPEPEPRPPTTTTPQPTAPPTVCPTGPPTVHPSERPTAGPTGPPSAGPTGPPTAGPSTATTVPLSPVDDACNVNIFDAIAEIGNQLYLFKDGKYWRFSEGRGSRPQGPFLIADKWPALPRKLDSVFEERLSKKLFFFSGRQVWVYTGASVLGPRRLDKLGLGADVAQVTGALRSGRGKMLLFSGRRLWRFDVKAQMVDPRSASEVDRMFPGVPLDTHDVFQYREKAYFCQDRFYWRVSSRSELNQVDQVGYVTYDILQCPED
Outline: (§2)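 Activated enzyme at 2 nM preincubated with inhibitor (10 pM to 1 mM) for 30 min at 37 °C in 50 mM Tris-HCl pH 7.5, 0.2 M NaCl, 5 mM CaCl2, 20 μM ZnSO4, 0.05% Brij 35. Fluorogenic peptide substrate added (10 μL of 50 μM stock to 90 μL mix).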

[2] = biological target: 72 kDa type IV collagenase (Homo sapiens, UniProt P08253); assay: Inhibition of MMP2 using (7-methoxycoumarin-4-yl)acetyl-Pro-Leu-Gly-Leu-(3-(2,4-dinitrophenyl)-L-2,3-diaminopropionyl)Ala-Arg-NH2 as substrate preincubated for 30 mins measured after 10 mins by fluorescence analysis; outline: as §2
Chain of 72 kDa type IV collagenase (P08253 whole entry): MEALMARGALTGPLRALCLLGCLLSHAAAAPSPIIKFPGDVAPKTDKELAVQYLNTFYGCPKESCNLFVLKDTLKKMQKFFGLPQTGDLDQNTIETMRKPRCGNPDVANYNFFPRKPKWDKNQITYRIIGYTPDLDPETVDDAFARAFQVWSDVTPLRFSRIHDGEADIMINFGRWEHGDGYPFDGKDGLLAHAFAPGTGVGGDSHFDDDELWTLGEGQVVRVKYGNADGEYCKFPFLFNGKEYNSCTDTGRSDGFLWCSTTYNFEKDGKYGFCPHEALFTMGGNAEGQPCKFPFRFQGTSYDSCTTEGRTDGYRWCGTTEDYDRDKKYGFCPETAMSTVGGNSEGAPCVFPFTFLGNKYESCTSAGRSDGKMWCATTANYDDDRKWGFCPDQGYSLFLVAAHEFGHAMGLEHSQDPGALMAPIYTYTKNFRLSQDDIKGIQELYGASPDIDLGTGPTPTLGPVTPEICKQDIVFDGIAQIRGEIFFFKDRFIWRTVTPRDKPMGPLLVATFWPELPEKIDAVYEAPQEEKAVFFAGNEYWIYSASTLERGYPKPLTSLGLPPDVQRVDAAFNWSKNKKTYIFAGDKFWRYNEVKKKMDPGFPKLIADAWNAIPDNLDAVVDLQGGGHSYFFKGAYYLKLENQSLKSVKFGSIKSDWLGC

Neutrophil collagenase = Neutrophil collagenase (Homo sapiens, UniProt P22894); assay: Inhibition of MMP8 using (7-methoxycoumarin-4-yl)acetyl-Pro-Leu-Gly-Leu-(3-(2,4-dinitrophenyl)-L-2,3-diaminopropionyl)Ala-Arg-NH2 as substrate preincubated for 30 mins measured after 10 mins by fluorescence analysis; outline: as §1
Chain of Neutrophil collagenase (P22894 whole entry): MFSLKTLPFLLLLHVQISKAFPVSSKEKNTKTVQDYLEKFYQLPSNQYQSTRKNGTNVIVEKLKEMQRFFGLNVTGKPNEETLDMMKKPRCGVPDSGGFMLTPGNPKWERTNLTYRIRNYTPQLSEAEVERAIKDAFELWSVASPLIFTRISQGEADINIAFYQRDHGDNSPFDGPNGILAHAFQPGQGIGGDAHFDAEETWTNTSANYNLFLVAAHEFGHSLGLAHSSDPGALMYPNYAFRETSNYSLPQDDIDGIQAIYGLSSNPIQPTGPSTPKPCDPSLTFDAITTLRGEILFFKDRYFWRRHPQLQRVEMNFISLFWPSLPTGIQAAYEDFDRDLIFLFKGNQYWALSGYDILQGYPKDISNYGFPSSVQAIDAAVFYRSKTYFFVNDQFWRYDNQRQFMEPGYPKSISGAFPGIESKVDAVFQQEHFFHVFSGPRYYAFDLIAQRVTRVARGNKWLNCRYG

[3] = Octanol-water partition coefficient, log D of the compound at pH 7.4 by gamma counter; assay type: physicochemical
Outline: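 About 20 kBq radioligand shaken 1 min at room temperature in equal volumes (0.5 mL) of PBS pH 7.4 and 1-octanol. Phases separated by centrifugation (3000 rpm, 2 min). Three 100 μL samples per layer gamma-counted. log D7.4 = log(cpm octanol/cpm PBS). Two independent experiments in triplicate, mean ± standard deviation.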

Brain = assay: Drug uptake in BALB/c mouse brain at 5 to 8 MBq measured after 60 mins by CT scanning; assay type: ADME, tissue-based; conditions: in vivo, 1 h
Outline: (§3)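 Balb/c mice (19–27 g) under isoflurane (1.5%/0.3 L/min) on a heating pad, tail-vein catheter. 5–8 MBq radiotracer in 100 μL with 150 μL saline flush, injected iv 30 s after scan start. Dynamic list-mode small-animal PET for 60 min, iterative resolution-recovery reconstruction. CT acquired afterwards (80 μm). CT-guided volumes of interest gave time–activity curves as %ID.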

Kidney = assay: Drug uptake in BALB/c mouse kidney at 5 to 8 MBq measured after 60 mins by CT scanning; assay type: ADME; conditions: in vivo, 1 h; outline: as §3
Lung = assay: Drug uptake in BALB/c mouse lung at 5 to 8 MBq measured after 60 mins by CT scanning; assay type: ADME; conditions: in vivo, 1 h; outline: as §3
Serum = assay: Stability of the compound in human serum at 5MBq measured up to 120 mins by HPLC analysis; assay type: ADME, cell-free; conditions: 2 h
Outline: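 PBS-formulated radioligand (20 μL, 5 MBq) added to 200 μL human serum at 37 °C. 20 μL aliquots taken at 10, 20, 30, 60, 90 and 120 min and quenched in methanol/CH2Cl2 (1:1, 100 μL). Samples centrifuged 2 min; organic layer analysed by radio-HPLC (10–90% CH3CN/water, 0.1% TFA gradient).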

[4] = Drug uptake in BALB/c mouse gallbladder at 5 to 8 MBq measured after 60 mins by CT scanning; assay type: ADME, Gall bladder; conditions: in vivo, 1 h; outline: as §3
[5] = Drug uptake in BALB/c mouse urinary bladder at 5 to 8 MBq measured after 60 mins by CT scanning; assay type: ADME, tissue-based; conditions: in vivo, 1 h; outline: as §3
[6] = Drug uptake in BALB/c mouse skeleton at 5 to 8 MBq measured after 60 mins by CT scanning; assay type: ADME; conditions: in vivo, 1 h; outline: as §3
Liver [7] = assay: Drug uptake in BALB/c mouse liver at 5 to 8 MBq measured after 60 mins by CT scanning; assay type: ADME; conditions: in vivo, 1 h; outline: as §3
Liver [8] = assay: Drug uptake in BALB/c mouse liver at 5 to 8 MBq measured after 90 to 120 mins post injection by CT scanning; assay type: ADME; conditions: in vivo
Heart = assay: Drug uptake in BALB/c mouse heart at 5 to 8 MBq measured after 60 mins by CT scanning; assay type: ADME, tissue-based; conditions: in vivo, 1 h; outline: as §3
Liver [9] = assay: Drug uptake in BALB/c mouse liver at 5 to 8 MBq measured after 10 to 15 mins post injection by CT scanning; assay type: ADME; conditions: in vivo
Intestine = assay: Drug uptake in BALB/c mouse intestine at 5 to 8 MBq measured after 60 mins by CT scanning; assay type: ADME, tissue-based; conditions: in vivo, 1 h; outline: as §3

SMILES | IC50 (Collagenase 3) | IC50 [1] | IC50 [2] | IC50 (Neutrophil collagenase) | other results
O=C1NC(=O)C(NCc2cn(CCOCCOCCOCCF)nn2)(c2ccc(Oc3ccccc3)cc2)C(=O)N1 | 87 nM | 41 nM | 64 nM | 48 nM | 
O=C1NC(=O)C(NCc2cn(CCOCCOCCOCCOc3cccnc3F)nn2)(c2ccc(Oc3ccccc3)cc2)C(=O)N1 | 9 nM | 10 nM | 29 nM | 49 nM | 
O=C1NC(=O)C(c2ccc(Oc3ccccc3)cc2)(N2CCN(CCOCCOCCOCCNC(=O)c3ccc(F)cc3)CC2)C(=O)N1 | 16 nM | 4 nM | 5 nM | 15 nM | 
O=C1NC(=O)C(c2ccc(Oc3ccccc3)cc2)(N2CCN(CCOCCOCCOCCOCc3cn(CCF)nn3)CC2)C(=O)N1 | 51 nM | 27 nM | 58 nM | 58 nM | 
O=C1NC(=O)C(c2ccc(Oc3ccccc3)cc2)(N2CCN(CCOCCOCCOCCn3cc(CCCCOc4cccnc4F)nn3)CC2)C(=O)N1 | 40 nM | 60 nM | 52 nM | 116 nM | 
O=C1NC(=O)C(c2ccc(Oc3ccccc3)cc2)(N2CCN(CCOCCOCCOCCOCc3cn(CCOCCOCCOCCOc4cccnc4F)nn3)CC2)C(=O)N1 | 605 nM | 56 nM | 202 nM | 107 nM | 
CN(Cc1cn(CCOCCOCCOCCN2CCN(C3(c4ccc(Oc5ccccc5)cc4)C(=O)NC(=O)NC3=O)CC2)nn1)S(=O)(=O)c1ccc(F)cc1 | 21 nM | 7 nM | 12 nM | 15 nM | 
O=C1NC(=O)C(c2ccc(-c3ccccc3)cc2)(N2CCN(c3ccc([N+](=O)[O-])cc3)CC2)C(=O)N1 |  | 7 nM | 23 nM |  | logD [3]: 2.15
O=C1NC(=O)C(c2ccc(Oc3ccccc3)cc2)(N2CCN(CC[18F])CC2)C(=O)N1 | 645 nM |  |  | 138 nM | logD [3]: 2.15
O=C1NC(=O)C(c2ccc(Oc3ccccc3)cc2)(N2CCN(CCOCCOCCOCCOCc3cn(CC[18F])nn3)CC2)C(=O)N1 |  |  |  |  | Drug uptake (Brain): Not Active; Drug uptake (Kidney): Active; logD [3]: 0.78; Drug uptake (Lung): Not Active; Stability (Serum): Stable; Drug uptake [4]: Active; Drug uptake [5]: Active; Drug uptake [6]: Active; Drug uptake (Liver [7]): Active; Drug uptake (Liver [8]): Active; Drug uptake (Heart): Not Active; Drug uptake (Liver [9]): Active; Drug uptake (Intestine): Active
O=C1NC(=O)C(c2ccc(Oc3ccccc3)cc2)(N2CCN(CCOCCOCCOCCOCCOCCOCCOCCOCc3cn(CCF)nn3)CC2)C(=O)N1 | 94 nM | 74 nM | 44 nM | 150 nM | 
O=C1NC(=O)C(c2ccc(Oc3ccccc3)cc2)(N2CCN(CCOCCOCCOCCn3cc(CNS(=O)(=O)c4ccc(F)cc4)nn3)CC2)C(=O)N1 | 23 nM | 20 nM | 13 nM | 19 nM | 
O=C1NC(=O)C(c2ccc(Oc3ccccc3)cc2)(N2CCN(c3cccc(F)n3)CC2)C(=O)N1 | 48 nM | 9 nM | 203 nM | 129 nM | 
O=C1NC(=O)C(c2ccc(Oc3ccccc3)cc2)(N2CCN(CCOCCOCCOCCn3cc(COC(=O)c4ccc(F)cc4)nn3)CC2)C(=O)N1 | 7 nM | 23 nM | 22 nM | 27 nM | 
